Measured values collected from several papers.

SMILES	assay	system	setting	quantity	result
C[C@H](Cn1cnc2c(N)ncnc21)OCP(=O)(O)OCCCOCCCCCCCCCCCCC#C[Si](C)(C)C.N	metabolic stability	CD-1 mouse, liver microsomes	3 µM, pH 7.4	half-life	> 2 h
Cc1ncc(C)n2nc(/C=C/c3nc(N4CCCC4)cc(N4CCOCC4)n3)nc12		male Fischer 344 rat, plasma	oral, 0.3 mg/kg, 1 h	concentration	50 ng/mL
CC(C)(C)[C@H](NC(=O)[C@H](CCONC(=N)N)NC(=O)Cc1ccc(CNC(=N)N)cc1)C(=O)N[C@@H](CCONC(=N)N)C(=O)NCc1ccc(C(=N)N)cc1		male Sprague-Dawley rat, plasma	intravenous, 1 mg/kg	C0	2080 ng/mL
O=C(Nc1cccnn1)N1CCN([C@@H]2CCOc3cc(C(F)(F)F)ccc32)CC1		male Sprague-Dawley rat, plasma	oral, 1 mg/kg, 1 h	concentration	125 ng/mL
C[C@H](Cn1cnc2c(N)ncnc21)OCP(=O)(O)OCCCOCCCCCCCCCCCCCC#CC(F)(F)F.N	metabolic stability	CD-1 mouse, liver microsomes	3 µM, pH 7.4	half-life	> 2 h
Cl.Cl.O=C(CCN1CCCCC1)c1ccc(-c2ccc(C(=O)CCN3CCCCC3)cc2)cc1		Sprague-Dawley rat, plasma	oral, 100 mg/kg	half-life	8.23 h
N=c1c2c(-c3ccccc3)c(-c3ccccc3)n(Cc3ccccc3)c2ncn1[C@H]1CC[C@H](O)CC1	metabolic stability	mouse, liver microsomes	1 µM	half-life	> 2 h
N#C[C@@H]1CC(F)(F)CN1C(=O)CNC(=O)c1ccnc2ccc(OCCCN3CCN(C(=O)CN4CCN(CC(=O)[O-])CCN(CC(=O)[O-])CC4)CC3)cc12.[18F-].[Al+3]		rat, stomach	intravenous, 2 h	tracer uptake	1.05 %ID/g
Cc1cc(C)nc(Nc2ncc(C(=O)NCCc3c(C)[nH]c4ccccc34)cn2)c1	metabolic stability	mouse, liver microsomes	1 µM	half-life	0.0783 h
